{"data": "Experimental data pooled from the literature", "target": "Substance-P receptor (TACR1, Homo sapiens, UniProt P25103)", "note": "Compare with care: the assays were run in different laboratories."}
{"Compound": "CC(C)Cn1cnc2c(N)nc3ccccc3c21", "test": "ligand displacement, radioligand", "setting": "10 µM", "inhibition [%]": -8}
{"Compound": "COc1ccc(C(=O)NCc2cc(C(C)C)no2)cc1OC1CCN(C)CC1", "test": "ligand displacement, radioligand", "setting": "10 µM", "inhibition [%]": 22}
{"Compound": "O=C(Nc1cccnn1)N1CCN([C@@H]2CCOc3cc(C(F)(F)F)ccc32)CC1", "test": "ligand displacement", "setting": "20 µM", "inhibition [%]": 38}
{"Compound": "C[C@H](C(=O)N[C@H]1COc2ccccc2[C@@H]1S(C)(=O)=O)c1ccc(F)cc1", "test": "cell-free assay", "setting": "10 µM", "inhibition [%]": 11}
{"Compound": "CN(CCN1CCC(OC(=O)Nc2ccccc2-c2ccccc2)CC1)C(=O)c1ccc(CN2CCC(C(N)=O)CC2)cc1", "test": "ligand displacement, radioligand", "setting": "1 µM", "inhibition [%]": -6}
{"Compound": "CCCCCCCCCCCC(=O)OC[C@@H](COP(=O)(O)OCCNC(=O)c1ccc(Cn2c(=O)[nH]c3c(N)nc(OCCOC)nc32)cc1)OC(=O)CCCCCCCCCCC", "test": "ligand displacement, radioligand", "setting": "10 µM", "inhibition [%]": 23}
{"Compound": "COc1ccc(S(=O)(=O)N2CCCCC2)cc1C", "test": "ligand displacement, radioligand", "setting": "10 µM", "inhibition [%]": "< 30"}
{"Compound": "c1ccc(C(NCCNC(c2ccccc2)c2ccccc2)c2ccccc2)cc1", "test": "cell-free assay", "setting": "10 µM", "inhibition [%]": 49}
{"Compound": "CC(C)N1CCC[C@H]1CNC(=O)c1cn(C2CCCC2)c(=O)c2c1c1ccccc1n2C", "test": "ligand displacement, radioligand", "setting": "10 µM", "inhibition [%]": 23}
